# Activity calls are given as the source filed them. No cut-off for these calls is given here.
# Assays:
# Format in all cases: cell-based
# [1] = target: T1, Muscarinic acetylcholine receptor M1 (Homo sapiens, UniProt P11229); assay: (§1) Displacement of [3H]NMS from human muscarinic M1 receptor expressed in CHO cells by wash-resistant binding method
# T1 sequence (P11229 whole entry): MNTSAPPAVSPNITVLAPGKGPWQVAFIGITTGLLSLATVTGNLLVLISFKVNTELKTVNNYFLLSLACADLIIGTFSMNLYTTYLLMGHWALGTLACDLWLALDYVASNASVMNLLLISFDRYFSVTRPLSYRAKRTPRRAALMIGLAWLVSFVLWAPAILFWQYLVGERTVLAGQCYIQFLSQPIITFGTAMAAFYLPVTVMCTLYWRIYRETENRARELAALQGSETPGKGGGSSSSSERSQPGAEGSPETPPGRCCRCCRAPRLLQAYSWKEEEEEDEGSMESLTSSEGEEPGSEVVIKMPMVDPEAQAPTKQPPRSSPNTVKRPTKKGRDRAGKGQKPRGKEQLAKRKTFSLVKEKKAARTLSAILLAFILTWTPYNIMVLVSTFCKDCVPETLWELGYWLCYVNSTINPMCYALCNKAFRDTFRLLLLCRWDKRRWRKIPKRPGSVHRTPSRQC
# Outline: (§2)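 Human M1-transfected CHO cells in Hepes buffer were preincubated with test ligand. Each wash was a ~50-volume buffer dilution and centrifugation, done three times in all. Washed cells were resuspended, given [3H]NMS, and incubated 1 h at 37 °C. Bound radioactivity was then taken by filtration and scintillation counting; pIC50 derived.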
# [2] = target: T1, Muscarinic acetylcholine receptor M1; assay: Displacement of [3H]NMS from human muscarinic M1 receptor expressed in CHO cells in continuous presence of radioligand
# Outline: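 CHO cells stably expressing human M1 receptor, grown in DMEM with 10% bovine calf serum and geneticin, trypsinized 4 days after subculture and washed into Hepes buffer. Cells incubated 1 h at 37 °C with 0.14–0.20 nM [3H]NMS plus increasing analog concentrations. Atropine defined nonspecific binding. Ended by rapid GF/B filtration and ice-cold saline washes, then scintillation counting; pIC50 reported.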
# [3] = target: T2, Muscarinic acetylcholine receptor M1 (Homo sapiens) (UniProt P11229); assay: as §1; outline: as §2
# T2 sequence (whole entry): T1 sequence (P11229 whole entry)
# [4] = target: T1, Muscarinic acetylcholine receptor M1; assay: Displacement of [3H]NMS from human muscarinic M1 receptor expressed in CHO cells at pH 8 in continuous presence of radioligand
# Outline: (§3)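 CHO cells stably transfected with human M1 gene, grown in DMEM with 10% bovine calf serum and geneticin, harvested by mild trypsinization 4 days after subculture, washed in Hepes medium. Buffer acidified to pH 6.0 or set to pH 8.0. Cells incubated 1 h at 37 °C with 0.14–0.20 nM [3H]NMS plus increasing analog concentrations. Nonspecific binding defined with 10 µM atropine. Filtration, saline washes, scintillation counting; pIC50 derived.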
# [5] = target: T1, Muscarinic acetylcholine receptor M1; assay: Displacement of [3H]NMS from human muscarinic M1 receptor expressed in CHO cells at pH 8 by wash-resistant binding method
# Outline: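 Human M1-transfected CHO cells preincubated with increasing analog concentrations in pH 8.0 buffer. Each wash is ~50 vol buffer dilution then centrifugation, done three times in total. Pellet resuspended in buffer with [3H]NMS for 1 h at 37 °C. Bound radioactivity collected by rapid filtration and scintillation counting. Result expressed as pIC50 of residual inhibition.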
# [6] = target: T1, Muscarinic acetylcholine receptor M1; assay: Displacement of [3H]NMS from human muscarinic M1 receptor expressed in CHO cells at pH 6 in continuous presence of radioligand; outline: as §3
# [7] = target: T1, Muscarinic acetylcholine receptor M1; assay: (§4) Displacement of [3H]NMS from human muscarinic M1 receptor expressed in CHO cells at pH 6 by wash-resistant binding method
# Outline: (§5)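 Washout paradigm run in binding buffer acidified to pH 6.0, on CHO cells stably carrying human M1 receptor. After ligand preincubation, cells went through three rounds of ~50-volume dilution plus centrifugation, then resuspension with [3H]NMS for 1 h at 37 °C. Residual bound label was measured by filtration and scintillation counting; pIC50 derived.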
# [8] = target: T2, Muscarinic acetylcholine receptor M1 (Homo sapiens); assay: as §4; outline: as §5
Compound,IC50 [1],IC50 [2],Activity [3],further results
CN1CCC=C(c2nsnc2OCCN)C1,110000 nM,1000 nM,–,–
CCOC(=O)CCCCOc1nsnc1C1=CCCN(C)C1,–,58.9 nM,inactive,–
CNCCCCOc1nsnc1C1=CCCN(C)C1,–,7080 nM,inactive,–
CN1CCC=C(c2nsnc2OCCCCCCN)C1,3980 nM,646 nM,–,–
CN1CCC=C(c2nsnc2OCCO)C1,–,1070 nM,inactive,–
CN1CCC=C(c2nsnc2OCCCCn2cccc2)C1,28800 nM,275 nM,–,IC50 [4]: 219 nM; IC50 [5]: 12000 nM; IC50 [6]: 407 nM; IC50 [7]: 39800 nM
CCOc1nsnc1C1=CCCN(C)C1,–,141 nM,inactive,–
CN1CCC=C(c2nsnc2OCCCCCN)C1,44700 nM,1910 nM,–,–
CN1CCC=C(c2nsnc2OCCCCO)C1,–,309 nM,inactive,–
CN1CCC=C(c2nsnc2OCCCCn2ccnc2)C1,52500 nM,871 nM,–,IC50 [4]: 871 nM; IC50 [5]: 53700 nM; IC50 [6]: 2290 nM; Activity [8]: inactive
CN1CCC=C(c2nsnc2OCCCN)C1,14800 nM,162 nM,–,–
CN1CCC=C(c2nsnc2OCC(=O)O)C1,–,617 nM,inactive,–
CN1CCC=C(c2nsnc2OCCCO)C1,–,3800 nM,inactive,–
CN1CCC=C(c2nsnc2OCC#Cc2ccccc2)C1,2140 nM,37.2 nM,–,–
CCCOc1nsnc1C1=CCCN(C)C1,–,52.5 nM,inactive,–
CN1CCC=C(c2nsnc2OCCCCN)C1,–,77600 nM,inactive,–

# Reference: ChEMBL document CHEMBL1143201 (Bioorg Med Chem, 2008)
